Measurements taken from ChEMBL document CHEMBL1132214, “Synthesis, mode of action, and biological activities of rebeccamycin bromo derivatives” (J Med Chem, 1999).
Values after ≈ are worked out from the molar mass of the structure shown.

How the values were obtained:
Bacillus cereus = assay: Compound was tested for antimicrobial activity against a gram-positive bacterium Bacillus cereus; assay type: functional
Summary of the method: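 Bacillus cereus ATCC 14579 in Mueller-Hinton broth, pH 7.4, incubated 24 h at 27 °C. Compounds diluted in DMSO over 12 tubes spanning 100 to 0.05 µg/mL. MIC read from the dilution series.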

CEM-SS [1] = assay: Compound was tested for anti-HIV activity in HIV -I Lai infected CEM-SS cells.; assay type: functional, cell-based; conditions: Homo sapiens
Summary of the method: (§1)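 CEM-SS cells kept at 37 °C, 5% CO2 in RPMI 1640 with 10% decomplemented FBS, infected with HIV-1 Lai. Antiviral IC50 from reverse transcriptase activity of virus particles released into the medium. Cytotoxicity (CC50) measured in parallel. Selectivity index = CC50/IC50.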

CEM-SS [2] = assay: Selective Index of against HIV -I Lai infected CEM-SS cells.; assay type: functional, Homo sapiens; summary of the method: as §1
CEM-SS [3] = assay: The cytotoxicity was evaluated in HIV -I Lai infected CEM-SS cells.; assay type: functional; conditions: Homo sapiens; summary of the method: as §1
P388CPT5 = assay: In vitro inhibitory concentration against murine P388CPT5 leukemia cell proliferation; assay type: functional, cell-based; conditions: Mus musculus
Summary of the method: (§2)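 Murine P388 leukemia cells, or the camptothecin-resistant P388CPT5 subline, exposed 96 h at 37 °C to a range of drug concentrations. Viability scored by neutral red staining. IC50 taken as the concentration giving 50% growth inhibition.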

P388 [4] = assay: (§3) Ratio of IC50 of p388 and p388CPT5 cell lines; assay type: functional, Mus musculus
Summary of the method: (§4)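 Murine P388 leukaemia cells and camptothecin-resistant P388CPT5 cells were exposed to graded drug concentrations for 96 h at 37 °C. Viability was read by neutral red staining and the 50% growth-inhibitory concentration (IC50) taken for each line. The resistance ratio is IC50(P388CPT5)/IC50(P388).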

P388 [5] = assay: In vitro inhibitory concentration against murine P388 leukemia cell proliferation; assay type: functional, cell-based; conditions: Mus musculus; summary of the method: as §2
P388 [6] = assay: Fraction change in percent is observed.; assay type: functional, Mus musculus
Summary of the method: (§5)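 Exponentially growing P388 cells (1.5 × 10^6 per mL) incubated with drug, usually 100 µM, for 30 min at 37 °C. Excitation 320 nm, emission 400–600 nm. Whole-cell spectrum read before centrifugation. Pellet spectrum read after one HBSS wash and resuspension in drug-free buffer. Intensities expressed relative to free rebeccamycin; fraction change is whole-cell versus free drug.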

P388 [7] = assay: Compound was tested for drug bound to cell pellet (P388 leukemia) after centrifugation at 320 nm.; assay type: functional, Mus musculus; summary of the method: as §5
P388 [8] = assay: Compound was tested for drug bound to whole cells (P388 leukemia) before centrifugation at 320 nm.; assay type: functional, Mus musculus; summary of the method: as §5
[9] = tested on: DNA topoisomerase 1 (Bos taurus); assay: Compound was tested for anti microbial activity against topoisomerase I.
[10] = as §3; assay type: functional; summary of the method: as §4
[11] = target: T1, DNA topoisomerase 1 (Mus musculus) (UniProt Q04750)
T1 sequence (whole entry): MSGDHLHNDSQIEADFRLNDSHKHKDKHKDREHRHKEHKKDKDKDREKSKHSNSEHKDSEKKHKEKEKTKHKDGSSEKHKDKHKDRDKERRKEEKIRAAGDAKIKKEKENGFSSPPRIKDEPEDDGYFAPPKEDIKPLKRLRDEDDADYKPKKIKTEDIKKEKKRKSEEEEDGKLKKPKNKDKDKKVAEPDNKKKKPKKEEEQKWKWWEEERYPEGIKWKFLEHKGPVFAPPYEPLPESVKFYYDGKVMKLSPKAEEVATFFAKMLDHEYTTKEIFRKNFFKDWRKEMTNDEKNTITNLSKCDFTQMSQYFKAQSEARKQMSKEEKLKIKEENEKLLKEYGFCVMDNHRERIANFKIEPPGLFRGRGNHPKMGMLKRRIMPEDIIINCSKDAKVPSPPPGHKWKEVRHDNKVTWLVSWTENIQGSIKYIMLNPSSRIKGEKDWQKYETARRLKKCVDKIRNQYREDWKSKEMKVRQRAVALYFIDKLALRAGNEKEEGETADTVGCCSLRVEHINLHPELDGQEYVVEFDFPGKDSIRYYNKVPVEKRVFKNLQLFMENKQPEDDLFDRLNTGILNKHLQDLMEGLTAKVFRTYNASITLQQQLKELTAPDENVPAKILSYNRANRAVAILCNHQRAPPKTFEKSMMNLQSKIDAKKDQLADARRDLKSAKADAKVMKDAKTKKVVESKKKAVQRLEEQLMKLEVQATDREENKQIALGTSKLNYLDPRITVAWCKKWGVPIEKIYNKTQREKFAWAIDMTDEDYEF

Row | Compound | MIC (Bacillus cereus) | IC50 (CEM-SS [1]) | Selectivity index (CEM-SS [2]) | CC50 (CEM-SS [3]) | IC50 (P388CPT5) | Ratio (P388 [4]) | IC50 (P388 [5]) | Fraction change (P388 [6]) | Activity (P388 [7]) | Whole-cell fluorescence relative to free drug (P388 [8]) | MIC [9] | Ratio [10] | MIC [11]
1 | COC1C(CO)OC(n2c3ccc(Br)cc3c3c4c(c5c6cc(Br)ccc6[nH]c5c32)C(=O)NC4=O)C(O)C1O (configuration not stated) | 19 µM (≈ 12.5 µg/mL) | 70 nM | 4.8 | 340 nM | > 15000 nM | >58 | 260 nM | 46% | 0.08 | 0.15 | 0.15 µM (≈ 0.0989 µg/mL) | – | –
2 | CO[C@H]1[C@H](O)[C@@H](O)[C@H](n2c3ccccc3c3c4c(c5c6ccccc6[nH]c5c32)C(=O)N(C)C4=O)O[C@@H]1CO | – | 4000 nM | 2 | 7900 nM | – | – | 670 nM | – | – | – | – | – | –
3 | CO[C@H]1[C@H](O)[C@@H](O)[C@H](n2c3c(Cl)cccc3c3c4c(c5c6cccc(Cl)c6[nH]c5c32)C(=O)N(C)C4=O)O[C@@H]1CO | – | 4900 nM | 1.6 | 8000 nM | – | – | – | – | – | – | – | – | –
4 | CC[C@@]1(O)C(=O)OCc2c1cc1n(c2=O)Cc2cc3ccccc3nc2-1 [CAMPTOTHECIN] | – | – | – | – | 2800 nM | – | 32 nM | – | – | – | – | 87.5 | 0.086 µM (≈ 0.03 µg/mL)
5 | CO[C@H]1[C@H](O)[C@@H](O)[C@H](n2c3c(Cl)cccc3c3c4c(c5c6cccc(Cl)c6[nH]c5c32)C(=O)NC4=O)O[C@@H]1CO [REBECCAMYCIN] | – | – | 2 SI | – | – | 8.5 | – | 29% | 0.81 | 1.29 | – | – | –
6 | CO[C@H]1[C@H](O)[C@@H](O)[C@H](n2c3ccccc3c3c4c(c5c6ccccc6[nH]c5c32)C(=O)NC4=O)O[C@@H]1CO | – | – | 5.6 | – | – | >28 | – | -26% | 0.33 | 0.38 | – | – | –
7 | CO[C@H]1[C@H](O)[C@@H](O)[C@H](n2c3ccc(Br)cc3c3c4c(c5c6cc(Br)ccc6[nH]c5c32)C(=O)OC4=O)O[C@@H]1CO | – | – | 1.9 | – | – | 8.3 | – | – | – | – | – | – | –
8 | CO[C@H]1[C@H](O)[C@@H](O)[C@H](n2c3ccccc3c3c4c(c5c6ccccc6[nH]c5c32)C(=O)OC4=O)O[C@@H]1CO | – | – | >1.98 SI | – | – | >3.1 | – | – | – | – | – | – | –
9 | COC1C(CO)OC(n2c3ccc(Br)cc3c3c4c(c5c6cc(Br)ccc6[nH]c5c32)C(=O)N(C)C4=O)C(O)C1O (configuration not stated) | > 74 µM | 1170 nM | 1.3 | 1490 nM | > 15000 nM | >3 | 4900 nM | 13% | 0.24 | 0.46 | > 15 µM | – | –
